Measurements published in ChEMBL document CHEMBL4680220, “Synthesis and biological evaluation of acridine-based histone deacetylase inhibitors as multitarget agents against Alzheimer's disease” (Eur J Med Chem, 2020).

What was measured:
MDR1 [1] = experiment: Apparent permeability of compound in MDCK-MDR1 cells at 5 uM measured after 2 hrs by LC-MS/MS analysis; type: ADME, cell-based, Canis lupus familiaris; conditions: dog
Outline: (§1)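 MDR1-MDCK monolayers grown to confluence on collagen-coated microporous membranes. Test article dosed at 5 µM apical (A-to-B) or basolateral (B-to-A) in HBSS with 10 mM HEPES, 15 mM glucose, pH 7.4; receiver buffer has 1% BSA. 37 °C, 5% CO2; donor and receiver sampled at 120 min, quantified by LC-MS/MS (ESI). Duplicate determinations; lucifer yellow flux checks monolayer integrity. Efflux ratio = Papp(B-A)/Papp(A-B).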

Hippocampal neurone [2] = experiment: Induction of neurite outgrowth in Sprague-Dawley rat primary hippocampal neurons assessed as increase in length of axonal neurite incubated for 3 days by DAPI staining based immunofluorescence microscopic analysis; type: functional; conditions: time 3.0 day
Outline: (§2)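 Primary hippocampal neurons from embryonic Sprague-Dawley rats, plated on poly-D-lysine and kept in B27-neurobasal medium. Treated with DMSO or compound from DIV3 for three days, fixed at DIV6 in 4% paraformaldehyde. Axons stained with anti-tau, dendrites with anti-MAP2, nuclei with DAPI; fluorescence microscopy. At least 20 neurons traced for number and length of primary, secondary and tertiary neurites.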

Histone deacetylase 5 = Histone deacetylase 5 (Homo sapiens, UniProt Q9UQL6); experiment: Inhibition of recombinant human C-terminal His-tagged HDAC5 (656 to 1122 residues) expressed in baculovirus infected Sf9 insect cells using fluorogenic HDAC 2A substrate preincubated for 5 mins followed by substrate addition and measured after 30 mins by fluorescence assay
Sequence of Histone deacetylase 5 (Q9UQL6 whole entry, the tested form may be a part): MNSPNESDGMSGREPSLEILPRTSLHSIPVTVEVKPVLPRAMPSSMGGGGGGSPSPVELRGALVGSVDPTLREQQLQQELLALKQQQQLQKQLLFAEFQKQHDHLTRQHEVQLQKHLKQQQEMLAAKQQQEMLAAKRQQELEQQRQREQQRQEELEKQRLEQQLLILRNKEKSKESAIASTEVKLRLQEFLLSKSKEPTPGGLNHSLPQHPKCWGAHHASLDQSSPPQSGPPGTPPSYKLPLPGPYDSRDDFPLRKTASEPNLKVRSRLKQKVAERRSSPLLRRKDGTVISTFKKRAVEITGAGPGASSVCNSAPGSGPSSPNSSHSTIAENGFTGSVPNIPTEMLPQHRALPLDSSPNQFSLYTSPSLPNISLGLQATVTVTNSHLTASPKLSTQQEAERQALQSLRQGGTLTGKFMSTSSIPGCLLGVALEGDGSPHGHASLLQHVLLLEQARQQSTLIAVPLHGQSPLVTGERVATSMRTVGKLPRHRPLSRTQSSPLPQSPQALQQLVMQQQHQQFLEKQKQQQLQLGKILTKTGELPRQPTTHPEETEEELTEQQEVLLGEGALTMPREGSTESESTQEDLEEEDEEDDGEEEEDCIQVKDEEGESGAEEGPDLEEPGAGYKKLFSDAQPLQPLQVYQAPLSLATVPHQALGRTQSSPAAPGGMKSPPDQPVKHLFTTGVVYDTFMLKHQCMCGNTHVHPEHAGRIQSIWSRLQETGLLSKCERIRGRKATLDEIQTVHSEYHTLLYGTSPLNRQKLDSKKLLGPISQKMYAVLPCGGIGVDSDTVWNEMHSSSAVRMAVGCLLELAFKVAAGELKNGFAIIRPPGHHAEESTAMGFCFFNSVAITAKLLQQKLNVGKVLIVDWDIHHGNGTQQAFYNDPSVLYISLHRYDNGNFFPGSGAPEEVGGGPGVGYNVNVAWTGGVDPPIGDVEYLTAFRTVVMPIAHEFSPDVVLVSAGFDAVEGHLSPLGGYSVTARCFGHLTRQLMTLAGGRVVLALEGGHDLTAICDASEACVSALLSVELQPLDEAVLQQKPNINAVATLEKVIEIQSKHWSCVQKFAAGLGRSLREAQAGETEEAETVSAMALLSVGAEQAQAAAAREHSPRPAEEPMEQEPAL

[3] = target: Class 1 histone deacetylase (Homo sapiens, UniProt Q13547+O15379+Q92769+Q9BY41); experiment: Inhibition of Class 1 HDAC in […] cells assessed as increase in acetylated Histone H3 level measured after 24 hrs by Western blot analysis; type: cell-based; conditions: for inhibition: Mus musculus
Sequence of Class 1 histone deacetylase (O15379 whole entry, looked up): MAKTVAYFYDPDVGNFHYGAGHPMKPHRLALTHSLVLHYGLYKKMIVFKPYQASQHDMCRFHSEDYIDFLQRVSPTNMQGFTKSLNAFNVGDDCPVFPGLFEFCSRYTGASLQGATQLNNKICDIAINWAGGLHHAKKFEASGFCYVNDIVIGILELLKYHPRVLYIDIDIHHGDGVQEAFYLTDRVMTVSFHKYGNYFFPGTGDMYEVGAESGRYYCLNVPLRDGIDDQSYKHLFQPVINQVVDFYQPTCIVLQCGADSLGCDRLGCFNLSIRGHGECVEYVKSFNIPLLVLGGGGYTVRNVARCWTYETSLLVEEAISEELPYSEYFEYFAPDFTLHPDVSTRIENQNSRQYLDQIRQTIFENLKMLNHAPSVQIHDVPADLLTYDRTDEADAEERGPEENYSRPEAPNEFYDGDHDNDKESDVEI
Sequence of Class 1 histone deacetylase (Q13547 whole entry, looked up): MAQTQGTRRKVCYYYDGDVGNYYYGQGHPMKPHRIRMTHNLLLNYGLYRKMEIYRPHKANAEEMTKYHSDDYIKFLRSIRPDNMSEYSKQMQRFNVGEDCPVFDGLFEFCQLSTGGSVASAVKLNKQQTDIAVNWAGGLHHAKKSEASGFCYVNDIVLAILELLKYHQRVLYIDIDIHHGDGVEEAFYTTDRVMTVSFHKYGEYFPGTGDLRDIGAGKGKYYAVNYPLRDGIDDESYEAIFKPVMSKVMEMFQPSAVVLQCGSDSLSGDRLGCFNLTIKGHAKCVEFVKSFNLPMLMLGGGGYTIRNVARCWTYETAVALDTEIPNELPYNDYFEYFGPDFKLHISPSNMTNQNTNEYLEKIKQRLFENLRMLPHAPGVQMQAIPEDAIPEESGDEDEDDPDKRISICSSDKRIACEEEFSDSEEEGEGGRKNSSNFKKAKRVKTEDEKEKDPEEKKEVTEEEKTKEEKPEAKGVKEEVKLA
Sequence of Class 1 histone deacetylase (Q92769 whole entry, looked up): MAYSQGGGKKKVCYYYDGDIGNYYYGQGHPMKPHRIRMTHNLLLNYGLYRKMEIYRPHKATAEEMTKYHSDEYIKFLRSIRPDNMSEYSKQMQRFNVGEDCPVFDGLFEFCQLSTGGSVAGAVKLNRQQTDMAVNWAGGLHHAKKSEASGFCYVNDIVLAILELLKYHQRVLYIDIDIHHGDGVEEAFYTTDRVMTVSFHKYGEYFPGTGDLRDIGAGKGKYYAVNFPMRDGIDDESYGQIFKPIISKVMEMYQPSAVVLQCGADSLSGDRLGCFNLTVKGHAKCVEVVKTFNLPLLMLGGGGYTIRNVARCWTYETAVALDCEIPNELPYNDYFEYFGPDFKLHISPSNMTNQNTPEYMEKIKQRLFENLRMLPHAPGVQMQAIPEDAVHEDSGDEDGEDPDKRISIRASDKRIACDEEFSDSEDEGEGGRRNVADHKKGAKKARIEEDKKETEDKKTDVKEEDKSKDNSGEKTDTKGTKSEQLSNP
Sequence of Class 1 histone deacetylase (Q9BY41 whole entry, looked up): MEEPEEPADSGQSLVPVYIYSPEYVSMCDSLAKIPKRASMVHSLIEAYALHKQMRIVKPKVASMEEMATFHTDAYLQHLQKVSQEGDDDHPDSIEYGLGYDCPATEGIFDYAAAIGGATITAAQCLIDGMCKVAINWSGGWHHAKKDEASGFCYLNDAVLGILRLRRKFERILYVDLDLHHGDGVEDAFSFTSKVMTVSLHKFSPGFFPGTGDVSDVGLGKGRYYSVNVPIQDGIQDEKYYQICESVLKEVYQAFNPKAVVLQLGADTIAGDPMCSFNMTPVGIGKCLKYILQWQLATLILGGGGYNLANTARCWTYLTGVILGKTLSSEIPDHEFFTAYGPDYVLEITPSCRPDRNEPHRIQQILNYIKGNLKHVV

Hippocampal neurone [4] = experiment: Induction of neurite outgrowth in Sprague-Dawley rat primary hippocampal neurons assessed as increase in number of axonal and dendritic neurite incubated for 3 days by DAPI staining based immunofluorescence microscopic analysis; type: functional; conditions: time 3.0 day; outline: as §2
[5] = target: Amyloid-beta precursor protein (Homo sapiens, UniProt P05067); experiment: Inhibition of amyloid beta (1 to 42) (unknown origin) self aggregation after 24 hrs by thioflavin-T fluorescence method
Sequence of Amyloid-beta precursor protein (P05067 whole entry): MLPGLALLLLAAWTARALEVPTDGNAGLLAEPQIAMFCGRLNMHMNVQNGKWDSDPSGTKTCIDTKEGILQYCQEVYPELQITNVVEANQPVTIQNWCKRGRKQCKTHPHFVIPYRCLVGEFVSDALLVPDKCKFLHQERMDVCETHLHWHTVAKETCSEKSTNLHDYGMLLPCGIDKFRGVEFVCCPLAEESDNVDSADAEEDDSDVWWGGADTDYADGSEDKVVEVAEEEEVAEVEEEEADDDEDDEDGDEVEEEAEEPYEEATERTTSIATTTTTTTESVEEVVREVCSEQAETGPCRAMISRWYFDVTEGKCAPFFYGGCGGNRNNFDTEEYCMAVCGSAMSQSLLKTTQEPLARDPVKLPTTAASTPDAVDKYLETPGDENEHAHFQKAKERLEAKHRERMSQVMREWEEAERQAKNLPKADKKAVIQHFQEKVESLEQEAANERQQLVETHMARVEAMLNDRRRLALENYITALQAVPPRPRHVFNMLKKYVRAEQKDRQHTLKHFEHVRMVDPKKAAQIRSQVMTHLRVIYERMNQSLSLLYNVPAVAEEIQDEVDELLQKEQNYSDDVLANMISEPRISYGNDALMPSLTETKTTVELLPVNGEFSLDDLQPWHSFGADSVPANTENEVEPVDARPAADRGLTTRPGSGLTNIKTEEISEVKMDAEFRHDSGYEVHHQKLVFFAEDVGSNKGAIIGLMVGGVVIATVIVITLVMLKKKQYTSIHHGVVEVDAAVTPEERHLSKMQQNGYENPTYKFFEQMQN
Outline: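 ThT aggregation assay. Compound at varying concentrations combined with 10 µM Aβ1-42 (1 mM DMSO stock), 10 µM ThT, 1 mM EDTA in 50 mM phosphate buffer (150 mM NaCl, pH 7.4). Incubated 24 h at 37 °C with shaking at 700 rpm; fluorescence ex 440/em 486 nm. 0.1% DMSO wells = 100% aggregation; compound wells without Aβ = background. IC50 from triplicates.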

[6] = Half life in human liver microsomes at 1 uM preincubated for 3 mins followed by NADPH addition and measured up to 60 mins by LC-MS/MS analysis; type: ADME, Microsome; conditions: time <=63 min
Outline: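 Mixed-gender human liver microsomes with test article at 1 µM final. Testosterone (5 µM) run separately as control. Mixture without cofactor equilibrated 3 min at 37 °C in a shaking water bath, then started with cofactor. Aliquots taken at 0, 10, 20, 30 and 60 min. CLint = k/P, where k is the elimination rate constant and P is the incubation protein concentration.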

Histone deacetylase 2 = Histone deacetylase 2 (Homo sapiens, UniProt Q92769); experiment: biochemical; type: cell-based, Sf9
Sequence of Histone deacetylase 2 (Q92769 whole entry): as the sequence (Q92769 whole entry, looked up) above

MDR1 [7] = experiment: Efflux ratio of apparent permeability across basolateral to apical side over apical to basolateral side in MDCK-MDR1 cells at 5 uM measured after 2 hrs by LC-MS/MS analysis; type: ADME, cell-based, Canis lupus familiaris; conditions: dog; outline: as §1
Histone deacetylase 7 = target: T1, Histone deacetylase 7 (Homo sapiens, UniProt Q8WUI4); experiment: Inhibition of recombinant human N-terminal GST-tagged HDAC7 (518 to end residues) expressed in baculovirus infected Sf9 cells using fluorogenic HDAC 2A substrate preincubated for 5 mins followed by substrate addition and measured after 30 mins by fluorescence assay
T1 sequence (Q8WUI4 whole entry): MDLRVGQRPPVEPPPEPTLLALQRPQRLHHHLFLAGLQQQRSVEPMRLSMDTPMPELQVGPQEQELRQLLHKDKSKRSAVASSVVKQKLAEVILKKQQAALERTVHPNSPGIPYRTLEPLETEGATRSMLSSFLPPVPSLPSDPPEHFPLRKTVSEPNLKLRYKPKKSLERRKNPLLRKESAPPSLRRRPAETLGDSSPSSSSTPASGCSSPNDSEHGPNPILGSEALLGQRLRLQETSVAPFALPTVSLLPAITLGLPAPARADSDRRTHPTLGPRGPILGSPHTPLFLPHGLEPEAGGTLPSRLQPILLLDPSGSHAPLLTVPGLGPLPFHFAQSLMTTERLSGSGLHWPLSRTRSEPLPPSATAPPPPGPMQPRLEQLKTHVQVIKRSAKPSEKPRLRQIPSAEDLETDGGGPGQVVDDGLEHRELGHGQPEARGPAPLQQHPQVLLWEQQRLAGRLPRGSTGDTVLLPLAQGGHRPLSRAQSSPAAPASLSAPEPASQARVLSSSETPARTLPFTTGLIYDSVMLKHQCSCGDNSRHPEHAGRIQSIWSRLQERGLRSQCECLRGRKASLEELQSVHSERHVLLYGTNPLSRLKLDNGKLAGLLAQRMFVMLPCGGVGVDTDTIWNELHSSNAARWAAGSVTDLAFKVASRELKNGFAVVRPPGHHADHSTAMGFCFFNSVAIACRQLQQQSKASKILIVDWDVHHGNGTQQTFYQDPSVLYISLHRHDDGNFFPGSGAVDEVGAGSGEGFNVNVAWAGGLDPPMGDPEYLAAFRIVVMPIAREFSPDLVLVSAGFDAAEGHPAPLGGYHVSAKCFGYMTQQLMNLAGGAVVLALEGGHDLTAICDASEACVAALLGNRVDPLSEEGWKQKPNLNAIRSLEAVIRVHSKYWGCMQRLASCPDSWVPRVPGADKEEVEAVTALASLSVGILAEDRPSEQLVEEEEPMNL

Row | Compound | Papp at 2 h, 5 µM (MDR1 [1]) [×10⁻⁶ cm/s] | Activity (Hippocampal neurone [2]) | IC50 (Histone deacetylase 5) [nM] | EC50 [3] [nM] | inhibition [3] | Activity (Hippocampal neurone [4]) | IC50 [5] [nM] | half-life at 1 µM [6] [min] | IC50 (Histone deacetylase 2) [nM] | efflux ratio at 2 h, 5 µM (MDR1 [7]) | IC50 (Histone deacetylase 7) [nM]
1 | O=C(NO)c1ccc(Nc2c3ccccc3nc3ccc(Br)cc23)cc1 | 4.57 | Dose-dependent effect | 7190 | 580 | Dose-dependent effect | Dose-dependent effect | 1100 | 37.9 | 480 | 7.42 | 9130
2 | O=C(NO)c1ccc(Nc2c3ccccc3nc3ccccc23)cc1 | 2.72 |  | 850 | 7960 | Dose-dependent effect | Dose-dependent effect | 3000 | 33.9 | 1570 |  | 
